Screening results deposited in PubChem BioAssay by several laboratories.
Most compounds without a hit are left out; they make up all but 2.2% or so of the library.
FLuc inh counter = inhibits firefly luciferase, flagging false hits in luciferase inhibition screens; inhibition, % at 10 µM; 200,000 compounds, 1.5% hits; ATPLite firefly luciferase biochemical luminescence, 10 min; P08659;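 active = inhibition above about 50% when tested at 10 µM, limit read from the data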
Target sequence (P08659 whole entry, looked up): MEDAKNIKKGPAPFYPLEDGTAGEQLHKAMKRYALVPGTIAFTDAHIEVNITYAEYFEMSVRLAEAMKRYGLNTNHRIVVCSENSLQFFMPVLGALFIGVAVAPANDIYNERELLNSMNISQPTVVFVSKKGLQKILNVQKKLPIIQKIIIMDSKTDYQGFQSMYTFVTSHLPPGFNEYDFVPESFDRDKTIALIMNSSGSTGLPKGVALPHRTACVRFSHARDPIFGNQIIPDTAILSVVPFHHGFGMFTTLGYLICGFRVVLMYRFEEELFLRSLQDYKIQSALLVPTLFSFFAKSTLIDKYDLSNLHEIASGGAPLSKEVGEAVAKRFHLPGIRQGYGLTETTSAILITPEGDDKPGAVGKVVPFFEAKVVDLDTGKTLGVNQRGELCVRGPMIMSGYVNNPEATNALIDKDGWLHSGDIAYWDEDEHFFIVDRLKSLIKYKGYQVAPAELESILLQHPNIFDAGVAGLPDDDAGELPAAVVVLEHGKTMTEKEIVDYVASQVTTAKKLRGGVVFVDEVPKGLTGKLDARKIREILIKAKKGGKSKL
C8 TRAIL sens = sensitizes caspase-8 expressing cells to TRAIL | NB7+C8 cells + TRAIL, ATPlite viability luminescence | inhibition (viability loss, TRAIL sensitization), % at 10 µM | 360,000 compounds, 1% hits | AID 624354;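 active = compounds causing at least 50% loss of cell viability in the single-dose screen, relative to plate controls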
Wee1 degr inh = blocks degradation of human Wee1 kinase | P30291 | HeLa Luc-Wee1K328M stability, luciferase luminescence; 100% = proteasome inhibitor MG132 effect | reporter increase, % at 5 µM | 220,000 compounds, 1.2% hits;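 active = activation above the mean of all tested compounds plus 3 SD, set per screening run, cut at about 8.8% in these data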;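 note: cells exposed to compound for 20 h before luminescence read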
PKD1 kinase inh = inhibitors of human PKD1 kinase; Q15139; PKD1 kinase fluorescence polarization assay; inhibition, % (concentration not given with the values); 200,000 compounds, 0.056% hits; AID 797; in the data active = inhibition above about 50%
FLuc act counter = firefly luciferase counter-screen for stimulation assays; P08659; ATPlite luciferase biochemical, luminescence, 10 min; 0 = ATP-free wells, 1 = DMSO control; activation factor at 10 µM; 200,000 tested, under 10 active; AID 1027;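 active = luciferase activation factor, scaled between plate controls, of at least 2 with compound at 10 µM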
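System: Luciferase/luciferin detection reagent, cell-free biochemical luciferase assay | Medium: PBS buffer for ATP | Dosing: Test compounds dosed from 2 mM stocks in 100% DMSO | Timing: 10 min at ambient temperature | Signal: Luminescence measurement of luciferase light output | Evaluation: Luciferase activation, seen as luminescence increase over controls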
PPC-1+TRAIL kill = PPC-1 cancer cell killing with TRAIL present; PPC-1 cells + TRAIL, ATPLite viability luminescence; cell killing (% activity), % at 4 µM or 5 µM; AID 1443; 220,000 compounds, 0.41% hits;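 active = cell killing above 50% in the first pass at 4 µM, then a duplicate retest at 5 µM averaging 50% or more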
Each line names hits and unclear results; the compound was inactive in the other large screens.

CC(=O)Nc1cc2ccccc2oc1=O	none
COCCNC(=O)C1CCCN(C(=O)c2ccnc(Cl)c2)CC1 (stereo not given)	none (no result: FLuc inh counter, Wee1 degr inh, PKD1 kinase inh, FLuc act counter, PPC-1+TRAIL kill)
S=C(Nc1ccccc1)N1CCN(C/C=C/c2ccccc2)CC1	Wee1 degr inh 10.0
c1ccc(-c2csc(Nc3ccccn3)n2)cc1	none (no result: FLuc inh counter, Wee1 degr inh, PKD1 kinase inh, FLuc act counter, PPC-1+TRAIL kill)
Cc1c(Cl)cccc1NC(=S)N=Nc1c(O)n(CN2CCOCC2)c2ccccc12	PPC-1+TRAIL kill 53
O=C(N/N=C/c1cc([N+](=O)[O-])ccc1O)c1ccc2c(c1)OCCO2	FLuc inh counter 69.7, C8 TRAIL sens 52.0
CCN(CC)CCN1C(=O)/C(=C\c2ccc(Cl)c([N+](=O)[O-])c2)SC1=Nc1ccc(OC)cc1	C8 TRAIL sens 89 (no result: FLuc inh counter, Wee1 degr inh, PKD1 kinase inh, FLuc act counter, PPC-1+TRAIL kill)
CC(Nc1ncnc2sccc12)c1ccccc1 (stereo not given)	none (no result: FLuc inh counter, Wee1 degr inh, PKD1 kinase inh, FLuc act counter, PPC-1+TRAIL kill)
CCc1c(C)nc(SCC(=O)N2CCCCC2CC)[nH]c1=O (stereo not given)	none (no result: FLuc inh counter, PKD1 kinase inh, FLuc act counter)
O=C(CCSc1ccc(Cl)cc1)N1CCOCC1	none
COC(=O)c1ccccc1NC(=O)N1CCN(C/C=C/c2ccccc2)CC1	Wee1 degr inh 10.1
O=C(NC(=S)NCC1CCCO1)c1ccccc1 (stereo not given)	Wee1 degr inh 9.0
CC(C)N=C1NN=C(c2cccs2)CS1	none
O=C(COc1ccccc1[N+](=O)[O-])Nc1cccnc1	none
CC(C)c1ccc(N=C2NN=C(c3cccs3)CS2)cc1	FLuc inh counter 50
COC(=O)c1nc2n(n1)C(c1ccccc1OC)C1=C(CCCC1=O)N2 (stereo not given)	none
Cc1cccc(CN2CCC(CNC(=O)Cn3ncc4c([nH]c5ccccc54)c3=O)CC2)c1	none (no result: FLuc inh counter, Wee1 degr inh, PKD1 kinase inh, FLuc act counter, PPC-1+TRAIL kill)
COc1ccc(C(=O)Nc2cccc(NC(C)=O)c2)cc1	none (no result: FLuc inh counter, Wee1 degr inh, PKD1 kinase inh, FLuc act counter, PPC-1+TRAIL kill)
CCOc1ccc(N/C=C\C(=O)c2ccc3c(c2)OCO3)cc1	none (no result: FLuc inh counter, FLuc act counter, PPC-1+TRAIL kill)
CN(C)c1cccc(C(=O)OCC(=O)NC2CCCC2)c1	none (no result: FLuc inh counter, Wee1 degr inh, PKD1 kinase inh, FLuc act counter, PPC-1+TRAIL kill)
COCCNc1cc(C)nc2cc(-c3ccc(C)cc3)nn12	none
O=C(NCCc1ccccc1)C(c1cccs1)N(C(=O)CCl)c1ccc(Cl)cc1 (stereo not given)	C8 TRAIL sens 96
OCCSc1nc(N2CCOCC2)nc(N2CCOCC2)n1	none
O=C(Nc1ccc(Cl)cc1)N1CCc2ccccc2C1	Wee1 degr inh 9.7
Cc1ccccc1C1=N/C(=C/c2cccs2)C(=O)O1	FLuc inh counter 85
O=C(CSc1ccccc1)NCCCc1ccccc1	none
COc1ccc(NC(=O)c2ccc(OC(F)F)cc2)cc1Cl	FLuc inh counter 52
CCN(CC)/C(=N/S(=O)(=O)c1ccc(C)cc1)c1ccccc1	Wee1 degr inh 10.0
Cc1noc(C)c1COc1ccc(CC(=O)NCc2ccccc2)cc1	Wee1 degr inh 9.3
CCCNC(=O)C1(C)CCCN(C(=O)c2c(C)noc2C)C1 (stereo not given)	none (no result: FLuc inh counter, Wee1 degr inh, PKD1 kinase inh, FLuc act counter, PPC-1+TRAIL kill)
CC(=O)c1c(C)[nH]c(C(=O)Nc2ccccn2)c1C	C8 TRAIL sens 51 (no result: FLuc inh counter, Wee1 degr inh, PKD1 kinase inh, FLuc act counter, PPC-1+TRAIL kill)
O=C(Nc1ccc2c(c1)OCCO2)c1ccc(Cl)c(Cl)c1	none (no result: FLuc inh counter, Wee1 degr inh, PKD1 kinase inh, FLuc act counter, PPC-1+TRAIL kill)
CC(C)OCCCNC(=O)C(C)Oc1ccccc1 (stereo not given)	none
CCOC(=O)CNC(=O)CSc1nc2c(C)cccc2cc1CC	none
CC(C)CC1C(=O)N(Cc2cn(CCC3OCCO3)nn2)CCS(=O)(=O)N1Cc1ccc(-c2ccc(F)nc2)cc1 (stereo not given)	none (no result: FLuc inh counter, Wee1 degr inh, PKD1 kinase inh, FLuc act counter, PPC-1+TRAIL kill)
COc1cccc(C2c3cc4c(cc3OC(NNC(N)=O)C2C)OCO4)c1O (stereo not given)	none (no result: FLuc inh counter, Wee1 degr inh, PKD1 kinase inh, FLuc act counter, PPC-1+TRAIL kill)
CCc1ccc(NC(=O)Cn2c(=O)n(CCC(=O)NC3CCN(Cc4ccccc4)CC3)c(=O)c3ccccc32)cc1	none (no result: FLuc inh counter, PKD1 kinase inh, FLuc act counter)
CCn1c(C)nc2cc(C(=O)N/N=C/c3cccc(O)c3O)ccc21	FLuc inh counter 66.3, C8 TRAIL sens 51.7
COc1ccc(Nc2nc(-c3ccccc3)nc3ccccc23)cc1S(=O)(=O)N1CCOCC1	C8 TRAIL sens 48.0 (no result: FLuc inh counter, PKD1 kinase inh, FLuc act counter)
CCOc1ccc(/C(O)=C2/C(=O)C(=O)N(CCCn3ccnc3)C2c2cccs2)cc1Cl (stereo not given)	Wee1 degr inh 10.2
CC(C)(CN1CCCC1)NS(=O)(=O)c1ccccc1	none (no result: FLuc inh counter, Wee1 degr inh, PKD1 kinase inh, FLuc act counter, PPC-1+TRAIL kill)
Cc1cccc(NC2=C(NCCO)C(=O)c3ccccc3C2=O)c1	Wee1 degr inh 9.3
COc1ccccc1N1CCN(CC(=O)c2ccc3ccn(C(C)=O)c3c2)CC1	none
CCc1ccc(/C=N/NC(=O)c2c[nH]c3ccccc23)s1	C8 TRAIL sens 55
Cc1ccc(C=C2C(=O)c3ccccc3C2=O)o1	FLuc inh counter 84
